In ChEMBL document CHEMBL1781939, “Triterpene and sterol derivatives from the roots of Breynia fruticosa” (J Nat Prod, 2011) one finds IC50 data, which are given here for ten compounds.

What all share (format): functional, cell-based
The subject of one experiment is HL-60. As to the kind of experiment: Cytotoxicity against human HL60 cells after 48 hrs by MTT assay. The note with it: HL-60, 48 h. The essentials: (§1)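 Cells grown in DMEM with 10% FBS, 5% CO2, 37 °C. Adherent lines plated and left to attach 12 h before dosing; suspension HL-60 plated immediately before dosing; starting density 1 × 10^5 cells/mL. Treated with 0.064, 0.32, 1.6, 8 and 40 μM in triplicate for 48 h; cisplatin as positive control. Viability by MTT; IC50 by Reed–Muench method.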
(In general: Tetrazolium dyes change colour on reduction, which living cells bring about.)

In a further experiment the test system is SMMC-7721. As to the kind of experiment: Cytotoxicity against human SMMC7721 cells after 48 hrs by MTT assay. The note with it: SMMC-7721, 48 h. Put shortly:
as §1

Another experiment relates to A549. As to the kind of experiment: Cytotoxicity against human A549 cells after 48 hrs by MTT assay. The conditions noted are these: A549, 48 h. Put shortly: as §1
The next experiment concerns MCF7. As to the kind of experiment: Cytotoxicity against human MCF7 cells after 48 hrs by MTT assay. The note with it: MCF7, 48 h. Put shortly: as §1
The next experiment concerns SW480. As to the kind of experiment: Cytotoxicity against human SW480 cells after 48 hrs by MTT assay. The conditions noted are these: SW480, 48 h. Put shortly:
as §1

The IC50 is the midpoint of a concentration-inhibition curve. The low end stands for greater potency, the high end for weaker potency. In the case of `C=C(C)[C@@H]1CC[C@]2(C(=O)O)CC[C@]34C(=O)O[C@]5(CC[C@@H]3[C@@H]12)[C@@]4(C)CC[C@]12O[C@]51[C@@H](C)CC2(C)C` [BREYNCEANOTHANOLIC ACID], the IC50 came to 10.2 µM with HL-60; 14.3 µM in the experiment on SMMC-7721; 14.5 µM with A549; 12.7 µM in the experiment with MCF7; 20 µM in the experiment on SW480.

Consider `C=C(C)[C@@H]1CC[C@]2(C(=O)O)CC[C@]3(C)[C@H](CC[C@@H]4[C@@]5(C)[C@H](C(=O)O)[C@H](O)C(C)(C)[C@@H]5CC[C@]43C)[C@@H]12` [EPICEANOTHIC ACID], for which the IC50 in the experiment on HL-60, in the experiment on SMMC-7721, with A549, with MCF7 and in the experiment on SW480 was greater than 40 µM each time.

On to `C=C(CC[C@@H](CO)[C@H]1CC[C@H]2C3=CC[C@H]4[C@H](C)[C@@H](O)[C@H](O)C[C@]4(C)[C@H]3CC[C@]12C)C(C)C` [FRUTICOSIDE A], for which the IC50 in the experiment on HL-60 worked out at 3 µM; with SMMC-7721, 18.5 µM; with A549, 15.7 µM; with MCF7, 15.4 µM; with SW480, 18.4 µM.

For `C=C(CC[C@@H](C(=O)O)[C@H]1CC[C@H]2C3=CC[C@H]4[C@H](C)[C@@H](O)[C@H](O)C[C@]4(C)[C@H]3CC[C@]12C)C(C)C` [FRUTICOSIDE B], the IC50 in the experiment with HL-60, in the experiment on SMMC-7721, in the experiment with A549, with MCF7 and with SW480 was greater than 40 µM throughout.

With `C=C(CC[C@@H](C(=O)O)[C@H]1CC[C@H]2C3=CC[C@H]4[C@H](C)[C@@H](O[C@@H]5O[C@@H](C)[C@H](O)[C@@H](O)[C@@H]5O)[C@H](O)C[C@]4(C)[C@H]3CC[C@]12C)C(C)C` [FRUTICOSIDE C], the IC50 in the experiment on HL-60, in the experiment with SMMC-7721, with A549, in the experiment on MCF7 and in the experiment on SW480 was greater than 40 µM each time.

`C=C(CC[C@@H](C(=O)O)[C@H]1CC[C@H]2C3=CC[C@H]4[C@H](C)[C@@H](O[C@@H]5O[C@@H](C)[C@H](O)[C@@H](O)[C@@H]5O)[C@H](OC(C)=O)C[C@]4(C)[C@H]3CC[C@]12C)C(C)C` [FRUTICOSIDE D]: the half-inhibitory concentration (IC50) with HL-60, with SMMC-7721, in the experiment on A549, with MCF7 and with SW480 was greater than 40 µM in each case.

With `C=C(CC[C@@H](C(=O)O)[C@H]1CC[C@H]2C3=CC[C@H]4[C@H](C)[C@@H](O[C@@H]5O[C@@H](C)[C@H](O)[C@@H](O)[C@H]5O)[C@H](OC(C)=O)C[C@]4(C)[C@H]3CC[C@]12C)C(C)C` [FRUTICOSIDE E], the IC50 with HL-60, in the experiment on SMMC-7721, in the experiment on A549, with MCF7 and in the experiment with SW480 was greater than 40 µM each time.

As to `C=C(CC[C@@H](C(=O)S)[C@H]1CC[C@H]2C3=CC[C@H]4[C@H](C)[C@@H](O[C@@H]5O[C@@H](C)[C@H](O)[C@@H](O)[C@@H]5O)[C@H](OC(C)=O)C[C@]4(C)[C@H]3CC[C@]12C)C(C)C` [FRUTICOSIDE F], the IC50 with HL-60, in the experiment with SMMC-7721, in the experiment on A549, in the experiment with MCF7 and in the experiment with SW480 was greater than 40 µM in each case.

`C/C=C(/CC[C@@H](C(=O)S)[C@H]1CC[C@H]2C3=CC[C@H]4[C@H](C)[C@@H](O[C@@H]5O[C@@H](C)[C@H](O)[C@@H](O)[C@@H]5O)CC[C@]4(C)[C@H]3CC[C@]12C)C(C)C` [FRUTICOSIDE G]: the IC50 in the experiment with HL-60, with SMMC-7721, in the experiment with A549, in the experiment with MCF7 and in the experiment on SW480 was greater than 40 µM throughout.

On to `C=C(C)[C@@H]1CC[C@]2(C(=O)O)CC[C@]3(C)[C@H](CC[C@@H]4[C@@]5(C)[C@H](C=O)[C@H](O)C(C)(C)[C@@H]5CC[C@]43C)[C@@H]12` [ZIZYBERANALIC ACID], for which the IC50 in the experiment on HL-60, in the experiment on SMMC-7721, in the experiment on A549, with MCF7 and in the experiment on SW480 was greater than 40 µM in each case.
